The results in this text go back to ChEMBL document CHEMBL2346611, “Preliminary structure-activity relationships and biological evaluation of novel antitubercular indolecarboxamide derivatives against drug-susceptible and drug-resistant Mycobacterium tuberculosis strains” (J Med Chem, 2013).

Molecules are shown by their SMILES. Converted amounts (≈) assume the structure as drawn. The source made the active and inactive calls. The calls are words filed in the database; no cut-off is given here. Bounds are passed on as bounds.

In one test the test system is Vero. Description: Cytotoxicity against african green monkey Vero cells by microplate Alamar Blue assay. Format: cell-based. The conditions noted are these: Chlorocebus sabaeus. A digest of the protocol: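 Cytotoxicity was measured on Vero cells in microplate Alamar Blue assay format.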
On the technique in general: Alamar Blue is a resazurin reagent that responds to reducing activity.

In test [1] the test system is Mycobacterium tuberculosis. Description: Antitubercular activity against Mycobacterium tuberculosis H37Rv by microplate Alamar Blue assay. Format: functional. A digest of the protocol: (§1)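 Mycobacterium tuberculosis strains were used: H37Rv, and clinical strains from KwaZulu-Natal (MDR KZN494 and V2475; XDR TF274 and R506). Growth was read by microplate Alamar Blue assay. MIC is the lowest drug concentration giving at least a 90% reduction of the bacterial growth signal. Values are the average of three individual measurements.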

Test [2] has as its system Mycobacterium tuberculosis. Nature of the test: Antitubercular activity against Mycobacterium tuberculosis H37Rv after 21 days by spectrophotometric analysis. Format: functional. The conditions noted are these: 504 h.
Test [3] concerns Mycobacterium tuberculosis. Nature of the test: Antitubercular activity against drug-susceptible Mycobacterium tuberculosis V4207 by microplate Alamar Blue assay. The test is classed as functional.
Test [4] deals with Mycobacterium tuberculosis. Nature of the test: Ratio of isoniazid MIC to compound MIC for Mycobacterium tuberculosis H37Rv. The test is classed as functional.
The subject of test [5] is Mycobacterium tuberculosis. Nature of the test: Antitubercular activity against Mycobacterium tuberculosis H37Rv in 300 mg/kg, po dosed Balb/c mouse serum measured after 7 days by serum inhibition titration based microplate Alamar Blue assay. The test is classed as functional, organism-based. Details: dose 300 mg/kg. A digest of the protocol: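 Six-week-old female BALB/c mice got a single oral gavage of 100 or 300 mg/kg, ground to a suspension in 0.5% carboxymethyl cellulose. Controls were isoniazid 10 mg/kg and vehicle. Cardiac blood was taken at 15, 30 and 60 min and serum separated. Serum was two-fold serially diluted, 10^4 CFU H37Rv added, incubated 7 days and read by MABA.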

Test [6] is described as follows: Selectivity index, ratio of IC50 for african green monkey vero cells to MIC90 for Mycobacterium tuberculosis H37Rv. The test is classed as functional.
For test [7], the system named is Mycobacterium tuberculosis. Description: Antitubercular activity against Mycobacterium tuberculosis H37Rv. Format: functional. A digest of the protocol:
as §1

As to `Cc1cc(C)c2cc(C(=O)Nc3ccc(C)c(F)c3)[nH]c2c1`, the IC50 (commonly the point on the concentration scale where inhibition reaches its midpoint) in the test on Vero was above 200 µM. The MIC90 (as a rule, the lowest concentration that inhibits either 90% of growth or 90% of the strains tested, depending on the study) in test [1] was determined as 1.7 µM (≈ 0.504 µg/mL). Compound `O=[N+]([O-])c1cn2c(n1)OC[C@@H](OCc1ccc(OC(F)(F)F)cc1)C2` [PRETOMANID] returned an MIC90 in test [2] of 0.04 µM (≈ 0.0144 µg/mL). On to `Cc1cc(C)c2nc(C(=O)NC3C4CC5CC(C4)CC3C5)[nH]c2c1` (stereo not given), for which the MIC90 in test [1] was 1.5 µM (≈ 0.485 µg/mL). `Cc1cc(C)c2cc(C(=O)NC3CCCCCC3)[nH]c2c1`: the MIC90 in test [3] came out at 0.11 µM (≈ 0.0313 µg/mL); in test [1], 0.055 µM (≈ 0.0156 µg/mL). The compound further came in with an IC50 in the test with Vero above 200 µM. In addition, the Ratio in test [4] was determined as 5. The outcome in test [5] was inactive. The “Selectivity Index” value in test [6] is on record as above 3600. Regarding `Cc1cc(C)c2nc(C(=O)NC34CC5CC(CC(C5)C3)C4)[nH]c2c1`, the MIC90 in test [1] came to 0.39 µM (≈ 0.126 µg/mL). `Cc1cc(C)c2c(C(=O)NC3CCCCCCC3)c[nH]c2c1` yielded an MIC90 in test [1] of 200 µM (≈ 59.7 µg/mL). Turning to `Cc1cc(C)c2cc(C(=O)NC3CCCCC3)[nH]c2c1`, the MIC90 in test [3] and in test [1] was 0.93 µM (≈ 0.251 µg/mL) each time. The compound also registered an IC50 with Vero above 200 µM. In test [1], `O=C(NC1CCCCCCC1)c1cc2c(F)cc(F)cc2[nH]1` displayed an MIC90 of 0.1 µM (≈ 0.0306 µg/mL). In the case of `Cc1cc(C)c2cc(C(=O)NC3CCCCC3)n(C)c2c1`, the MIC90 in test [1] worked out at 450 µM (≈ 128 µg/mL). `COc1cc2[nH]c(C(=O)NC3CCCCCCC3)cc2cn1` displayed an MIC90 in test [1] of 6.6 µM (≈ 1.99 µg/mL). Regarding `COc1cc2[nH]c(C(=O)NC34CC5CC(CC(C5)C3)C4)cc2cn1`, the MIC90 in test [1] came out at 1.5 µM (≈ 0.488 µg/mL).

As for `Cc1cc(C)c2c(C(=O)NC34CC5CC(CC(C5)C3)C4)c[nH]c2c1`, in test [1], the MIC90 worked out at 200 µM (≈ 64.5 µg/mL). `Cc1cc(C)c2cc(C(=O)NC3CCCCCC3)oc2c1`: the MIC90 in test [1] was 56 µM (≈ 16 µg/mL).

In test [1], `O=C(NC1CCCCCC1)c1cc2c(F)cc(F)cc2[nH]1` displayed an MIC90 of 0.86 µM (≈ 0.251 µg/mL). In turn, `Cc1cc(C)c2nc(C(=O)NC3CCCCCCC3)[nH]c2c1` returned an MIC90 in test [1] of 1.7 µM (≈ 0.509 µg/mL). `Cc1cc(C)c2cc(C(=O)NC3CCN(C)CC3)[nH]c2c1` had an MIC90 in test [1] of 448 µM (≈ 128 µg/mL). The compound `COc1nc2ccc(Br)cc2cc1[C@@H](c1ccccc1)[C@@](O)(CCN(C)C)c1cccc2ccccc12` [BEDAQUILINE] yielded an MIC90 in test [7] of 0.05 µM (≈ 0.0278 µg/mL).

In test [1], `COc1ccc2cc(C(=O)NC34CC5CC(CC(C5)C3)C4)[nH]c2c1` returned an MIC90 of 0.77 µM (≈ 0.25 µg/mL). Still for that read-out and setting: to `CCCCCCNC(=O)c1cc2c(C)cc(C)cc2o1` belongs 59 µM (≈ 16.1 µg/mL); to `O=C(NC1CCCCCCC1)c1cc2cc(Cl)ccc2o1`, 26 µM (≈ 7.95 µg/mL); to `Cc1ccc(NC(=O)c2cc3ccccc3[nH]2)cc1F`, 477 µM (≈ 128 µg/mL). Same read-out and setting: as for `Cc1cc(C)c2cc(C(=O)NC3CCCCCCC3)oc2c1`, the figure is 27 µM (≈ 8.08 µg/mL); as for `Cc1cc(C)c2cc(C(=O)N3CCCCC3)[nH]c2c1`, above 499 µM. In the case of `O=C(NC12CC3CC(CC(C3)C1)C2)c1cc2cc(Cl)ccc2[nH]1`, in test [1], the MIC90 came to 0.38 µM (≈ 0.125 µg/mL). `Cc1cc(C)c2c(C(=O)NC3C4CC5CC(C4)CC3C5)c[nH]c2c1` (stereo not given) showed an MIC90 in test [1] of 200 µM (≈ 64.5 µg/mL).

`Cc1cc(C)c2cc(C(=O)NC3CCCN(C)CC3)[nH]c2c1` (stereo not given) gave an MIC90 in test [1] of 428 µM (≈ 128 µg/mL). Same read-out and setting: as for `Cc1cc(C)c2cc(C(=O)NC3CCN(C(C)C)CC3)[nH]c2c1`, the figure is 204 µM (≈ 63.9 µg/mL); as for `O=C(NC12CC3CC(CC(C3)C1)C2)c1cc2cc(Cl)ccc2o1`, at least 388 µM; as for `Cc1cc(C)c2c(C(=O)NC3CCCCCC3)c[nH]c2c1`, 200 µM (≈ 56.9 µg/mL).

Turning to `O=C(NC1CCCCCCC1)c1cc2c(C(F)(F)F)cc(C(F)(F)F)cc2[nH]1`, the MIC90 in test [1] worked out at 0.04 µM (≈ 0.0163 µg/mL). Take `NNC(=O)c1ccncc1` [ISONIAZID]: the MIC90 in test [1] stood at 0.29 µM (≈ 0.0398 µg/mL).

`Cc1cc(C)c2cc(C(=O)NC34CC5CC(CC(C5)C3)C4)oc2c1` had an MIC90 in test [1] of 3.1 µM (≈ 1 µg/mL).

As to `Cc1cc(C)c2nc(C(=O)NC3CCCCCC3)[nH]c2c1`, the MIC90 in test [1] was above 224 µM.

Consider `Cc1cc(C)c2cc(C(=O)NC34CC5CC(CC(C5)C3)C4)[nH]c2c1`, for which the IC50 with Vero was above 200 µM. The MIC90 in test [1] worked out at 0.012 µM (≈ 0.00387 µg/mL). Further, the result in test [5] was inactive. The “Selectivity Index” value in test [6] is above 16600.

Regarding `O=C(NC1CCCCCC1)c1cc2c(C(F)(F)F)cc(C(F)(F)F)cc2[nH]1`, the MIC90 in test [1] came to 0.64 µM (≈ 0.251 µg/mL).

As for `Cc1cc(C)c2cc(C(=O)NC3C4CC5CC(C4)CC3C5)[nH]c2c1` (stereo not given), the IC50 in the test with Vero is above 200 µM. In test [1], the MIC90 is 0.012 µM (≈ 0.00387 µg/mL). Further, the outcome in test [5] was inactive. In addition, the “Selectivity Index” value in test [6] is above 16600. Turning to `Cc1cc(C)c2cc(C(=O)NC3CCCCCCC3)[nH]c2c1`, the MIC90 in test [3] worked out at 0.026 µM (≈ 0.00776 µg/mL); in test [1], 0.013 µM (≈ 0.00388 µg/mL). This compound came in with an IC50 with Vero of 54 µM. Moreover, in test [5], the result was Active. Further, the “Selectivity Index” value in test [6] is given as 4100.

As to `Cc1cc(C)c2cc(C(=O)NCC3CCCCC3)[nH]c2c1`, the IC50 in the test on Vero was above 200 µM. In test [1], the MIC90 came to 0.88 µM (≈ 0.25 µg/mL).

Compound `Cc1cc(C)c2cc(C(=O)Nc3ccncc3)[nH]c2c1` yielded an MIC90 in test [1] of 240 µM (≈ 63.7 µg/mL). Turning to `O=C(NC1CCCCC1)c1cc2ccccc2[nH]1`, the MIC90 in test [1] is above 528 µM. Consider `O=C(NC12CC3CC(CC(C3)C1)C2)c1cc2ccc(O)cc2[nH]1`, for which the MIC90 in test [1] was 13 µM (≈ 4.04 µg/mL). With `Cc1cc(C)c2cc(C(=O)NC3CC4CCC3C4)oc2c1` (stereo not given), the MIC90 in test [1] worked out at 113 µM (≈ 32 µg/mL).

For `Cc1cc(C)c2cc(C(=O)N(C)C3CCCCC3)[nH]c2c1`, in test [1], the MIC90 worked out at 450 µM (≈ 128 µg/mL). Take `Cc1cc(C)c2cc(C(=O)NC3CC3)[nH]c2c1`: the MIC90 in test [1] was found to be 561 µM (≈ 128 µg/mL). As for `Cc1cc(C)c2cc(C(=O)Nc3ccccc3)[nH]c2c1`, the concentration for half-maximal inhibition (IC50) in the test on Vero was above 200 µM. Besides, in test [1], the MIC90 amounted to 3.8 µM (≈ 1 µg/mL).
